According to ChEMBL document CHEMBL4725451, “Discovery of Tricyclic Xanthines as Agonists of the Cannabinoid-Activated Orphan G-Protein-Coupled Receptor GPR18” (ACS Med Chem Lett, 2020):
Active and inactive are the calls of the source. The rule behind the calls is not given here.

Key:
[1] = molecular target: T1, N-arachidonyl glycine receptor (Homo sapiens, UniProt Q14330); experiment: (§1) Agonist activity at Prolink1-tagged human GPR18 receptor expressed in CHO cells assessed as induction of beta-arrestin recruitment after 90 mins by beta-galactosidase based topcount luminescence analysis; format: cell-based
T1 sequence (Q14330 whole entry): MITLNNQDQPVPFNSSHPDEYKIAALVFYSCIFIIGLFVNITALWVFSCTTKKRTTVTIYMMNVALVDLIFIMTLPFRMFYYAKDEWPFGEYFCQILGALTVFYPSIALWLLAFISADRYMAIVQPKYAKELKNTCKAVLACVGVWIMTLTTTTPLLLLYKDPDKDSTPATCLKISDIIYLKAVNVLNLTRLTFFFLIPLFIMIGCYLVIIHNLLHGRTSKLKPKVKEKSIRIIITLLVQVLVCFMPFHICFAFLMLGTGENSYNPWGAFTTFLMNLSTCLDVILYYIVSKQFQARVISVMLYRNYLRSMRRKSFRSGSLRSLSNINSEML

[2] = molecular target: T2, N-arachidonyl glycine receptor (Homo sapiens) (UniProt Q14330); experiment: Agonist activity at Prolink1-tagged human GPR18 receptor expressed in CHO cells assessed as induction of beta-arrestin recruitment at 10 uM after 90 mins by beta-galactosidase based topcount luminescence analysis relative to control; format: cell-based
T2 sequence (whole entry): T1 sequence (Q14330 whole entry)
In short: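 CHO cells stably expressing human GPR18, β-arrestin enzyme-complementation assay with luminescence read-out. Test compound at 10 μM single concentration; signal normalized to that of 10 μM Δ9-THC.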

[3] = molecular target: T1, N-arachidonyl glycine receptor; experiment: Antagonist activity at Prolink1-tagged human GPR18 receptor expressed in CHO cells assessed as inhibition of THC-induced beta arrestin recruitment after 90 mins by beta-galactosidase based topcount luminescence analysis; format: functional, cell-based
[4] = molecular target: T3, G-protein coupled receptor 55 (Homo sapiens, UniProt Q9Y2T6); experiment: Agonist activity at Prolink1-tagged human GPR55 receptor expressed in CHO cells assessed as induction of beta-arrestin recruitment after 90 mins by beta-galactosidase based topcount luminescence analysis; format: cell-based
[5] = molecular target: T3, G-protein coupled receptor 55; experiment: Agonist activity at Prolink1-tagged human GPR55 receptor expressed in CHO cells assessed as induction of beta-arrestin recruitment at 10 uM after 90 mins by beta-galactosidase based topcount luminescence analysis relative to control; format: cell-based
In short: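 CHO cells stably expressing GPR55, β2-arrestin recruitment detected by enzyme complementation and luminescence. Compounds tested at 10 μM; effect normalized to signal from 1 μM LPI.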

[6] = molecular target: T3, G-protein coupled receptor 55; experiment: Antagonist activity at Prolink1-tagged human GPR55 receptor expressed in CHO cells assessed as inhibition of lysophosphatidylinositol-induced beta arrestin recruitment after 90 mins by beta-galactosidase based topcount luminescence analysis; format: functional, cell-based
[7] = molecular target: T3, G-protein coupled receptor 55; experiment: Antagonist activity at Prolink1-tagged human GPR55 receptor expressed in CHO cells assessed as inhibition of lysophosphatidylinositol-induced beta arrestin recruitment at 10 uM after 90 mins by beta-galactosidase based topcount luminescence analysis relative to control; format: functional, cell-based
In short: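 GPR55-expressing CHO cells, β-arrestin complementation luminescence. Percent inhibition by test compound at 10 μM of the response to 1 μM LPI.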

[8] = molecular target: Cannabinoid receptor 1 (Homo sapiens) (UniProt P21554); experiment: Displacement of [3H]CP55,940 from human CB1 receptor expressed in CHO cell membranes after 2 hrs by liquid scintillation analysis
In short: (§2)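 CB receptor radioligand binding: test compound at 10 μM single concentration, scored for displacement of a CB-specific radioligand and for any increase in bound radioligand.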

[9] = molecular target: Cannabinoid receptor 2 (Homo sapiens) (UniProt P34972); experiment: Displacement of [3H]CP55,940 from human CB2 receptor expressed in CHO cell membranes after 2 hrs by liquid scintillation analysis; in short: as §2
[10] = molecular target: T2, N-arachidonyl glycine receptor (Homo sapiens); experiment: as §1, with “recruitment by measuring maximum inhibition of 2-(3-(6-(4-chlorophenoxy)hexyloxy)benzylidene)-6,7-dihydro-2H-imidazo[2,1-b][1,3]thiazin-3(5H)-one at 1 uM” for “recruitment”; format: cell-based; conditions: filed as agonist
In short: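 Human GPR18 stably expressed in CHO cells, β-arrestin enzyme complementation. Antagonist concentration-inhibition curves run against a fixed 1 μM agonist stimulus. IC50 and maximal inhibition derived from curves; means of three independent experiments, each in duplicate.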

[11] = molecular target: T2, N-arachidonyl glycine receptor (Homo sapiens); experiment: Agonist activity at Prolink1-tagged human GPR18 receptor expressed in CHO cells assessed as effect on induction of beta-arrestin recruitment after 90 mins in presence of 3 to 20 uM […] antagonist 2-(3-(6-(4-chlorophenoxy)hexyloxy)benzylidene)-6,7-dihydro-2H-imidazo[2,1-b][1,3]thiazin-3(5H)-one by beta-galactosidase based topcount luminescence analysis; format: cell-based; conditions: filed as agonist
[12] = molecular target: T2, N-arachidonyl glycine receptor (Homo sapiens); experiment: Agonist activity at Prolink1-tagged human GPR18 receptor expressed in CHO cells assessed as increase in beta-arrestin recruitment at 1 uM in presence of THC at lower concentrations after 90 mins by beta-galactosidase based topcount luminescence analysis; format: cell-based; conditions: filed as agonist
In short: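 GPR18-CHO β-arrestin recruitment assay. Fixed agonist at 1 μM combined with a THC concentration–response series. Means of three independent experiments in duplicate.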

[13] = molecular target: T2, N-arachidonyl glycine receptor (Homo sapiens); experiment: Agonist activity at Prolink1-tagged human GPR18 receptor expressed in CHO cells assessed as induction of beta-arrestin recruitment after 90 mins in presence of 3 uM THC by beta-galactosidase based topcount luminescence analysis; format: cell-based
In short: (§3)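 β-Arrestin recruitment in CHO cells expressing human GPR18. Agonist concentration–response curves recorded in the presence of fixed Δ9-THC (3 μM or 10 μM). Means of three independent experiments, each in duplicate.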

[14] = molecular target: T2, N-arachidonyl glycine receptor (Homo sapiens); experiment: Agonist activity at Prolink1-tagged human GPR18 receptor expressed in CHO cells assessed as induction of beta-arrestin recruitment after 90 mins in presence of 10 uM THC by beta-galactosidase based topcount luminescence analysis relative to control; format: cell-based; in short: as §3

T3 sequence (Q9Y2T6 whole entry): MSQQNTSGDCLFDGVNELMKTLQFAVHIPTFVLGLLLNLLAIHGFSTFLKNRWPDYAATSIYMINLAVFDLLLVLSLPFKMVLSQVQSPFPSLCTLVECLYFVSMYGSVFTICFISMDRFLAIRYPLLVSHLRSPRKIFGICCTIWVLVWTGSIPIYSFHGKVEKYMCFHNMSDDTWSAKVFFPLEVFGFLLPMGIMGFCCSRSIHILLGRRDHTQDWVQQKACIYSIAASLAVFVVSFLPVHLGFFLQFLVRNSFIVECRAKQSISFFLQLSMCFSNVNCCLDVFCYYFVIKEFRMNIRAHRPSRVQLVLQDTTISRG
Cannabinoid receptor 1 (Homo sapiens), sequence (P21554 whole entry): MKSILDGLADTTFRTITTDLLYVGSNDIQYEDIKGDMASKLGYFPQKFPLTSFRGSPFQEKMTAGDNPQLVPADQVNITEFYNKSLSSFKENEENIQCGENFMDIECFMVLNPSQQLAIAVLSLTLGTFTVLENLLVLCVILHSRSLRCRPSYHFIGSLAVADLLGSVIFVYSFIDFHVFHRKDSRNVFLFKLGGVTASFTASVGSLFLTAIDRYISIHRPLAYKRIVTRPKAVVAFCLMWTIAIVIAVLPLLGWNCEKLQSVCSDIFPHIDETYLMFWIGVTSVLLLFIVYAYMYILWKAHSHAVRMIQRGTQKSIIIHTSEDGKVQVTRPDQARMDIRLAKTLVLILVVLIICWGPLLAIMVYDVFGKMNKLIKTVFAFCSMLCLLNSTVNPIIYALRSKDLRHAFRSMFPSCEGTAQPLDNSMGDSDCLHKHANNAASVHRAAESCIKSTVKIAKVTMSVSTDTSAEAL
Cannabinoid receptor 2 (Homo sapiens), sequence (P34972 whole entry): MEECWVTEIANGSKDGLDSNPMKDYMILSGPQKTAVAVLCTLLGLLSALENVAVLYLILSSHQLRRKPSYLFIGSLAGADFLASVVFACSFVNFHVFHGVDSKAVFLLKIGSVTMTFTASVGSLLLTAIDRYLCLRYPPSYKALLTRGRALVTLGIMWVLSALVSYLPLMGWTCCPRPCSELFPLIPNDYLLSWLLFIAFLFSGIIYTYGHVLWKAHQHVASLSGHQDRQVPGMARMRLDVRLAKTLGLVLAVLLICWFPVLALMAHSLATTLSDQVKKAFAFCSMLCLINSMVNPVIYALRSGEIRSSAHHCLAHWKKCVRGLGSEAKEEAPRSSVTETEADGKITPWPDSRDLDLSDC

Structure (SMILES)	EC50 [1] [µM]	Activity [2] [%]	IC50 [3] [µM]	EC50 [4] [µM]	Activity [5] [%]	IC50 [6] [µM]	inhibition [7] [%]	Activity ([2]; filed as agonist) [%]	Activity [8]	Activity [9]	inhibition [10] [%]	Activity [11]	Activity [12]	Activity [13]	inhibition [14]
Cn1c(=O)c2c(nc3n2CCCN3CCc2ccccc2)n(C)c1=O	> 10	2	> 10	> 10	16	> 10	-10	–	–	–	–	–	–	–	–
C=C(C)[C@@H]1CCC(C)=C[C@H]1c1c(O)cc(O)cc1CCCCC	> 10	–	> 10	> 10	7	> 10	33	–	–	–	–	–	–	–	–
CCN(CC)CCN1CCCn2c1nc1c2c(=O)n(C)c(=O)n1C	> 10	39	> 10	> 10	4	> 10	-3	–	–	–	–	–	–	–	–
Cn1c(=O)c2c(nc3n2CCN3CCc2c[nH]c3ccccc23)n(C)c1=O	–	–	–	> 10	–	> 10	–	–	–	–	–	–	–	–	–
Cn1c(=O)c2c(nc3n2CCN3c2ccc(O)cc2)n(C)c1=O	> 10	22	> 10	> 10	13	> 10	–	–	–	–	–	–	–	–	–
CCCCCN1CCCn2c1nc1c2c(=O)n(C)c(=O)n1C	> 10	-1	> 10	> 10	10	> 10	–	–	–	–	–	–	–	–	–
COc1ccc(CCN2CCCn3c2nc2c3c(=O)n(C)c(=O)n2C)cc1OC	> 10	-39	> 10	> 10	15	> 10	32	–	–	–	–	–	–	–	–
CCCn1c(=O)c2c(nc3n2CCCN3CCc2c[nH]c3ccccc23)n(CCC)c1=O	> 10	-12	> 10	> 10	–	> 10	-4	–	–	–	–	–	–	–	–
CCCCCc1cc(O)c2c(c1)OC(C)(C)[C@@H]1CCC(C)=C[C@@H]21 [DRONABINOL]	–	–	–	> 10	-4	–	–	–	–	–	–	–	–	–	–
COc1ccc(CCN2CCCn3c2nc2c3c(=O)n(C)c(=O)n2C)cc1	> 10	-2	> 10	> 10	-6	> 10	–	–	–	–	–	–	–	–	–
COCCN1CCCn2c1nc1c2c(=O)n(C)c(=O)n1C	> 10	–	> 10	> 10	18	> 10	-4	40	–	–	–	–	–	–	–
Cn1c(=O)c2c(nc3n2CCCN3Cc2ccc(Cl)cc2)n(C)c1=O	> 10	6	> 10	> 10	-9	> 10	1	–	–	–	–	–	–	–	–
Cn1c(=O)c2c(nc3n2CCCN3CCc2ccc(Cl)cc2)n(C)c1=O	> 10	14	> 10	> 10	10	> 10	–	–	–	–	–	–	–	–	–
CCCCN1CCCn2c1nc1c2c(=O)n(C)c(=O)n1C	> 10	26	> 10	> 10	-4	> 10	34	–	–	–	–	–	–	–	–
Cn1c(=O)c2c(nc3n2CCCCN3CCc2c[nH]c3ccccc23)n(C)c1=O	–	–	–	> 10	–	> 10	–	–	–	–	–	–	–	–	–
CCN1CCCn2c1nc1c2c(=O)n(C)c(=O)n1C	> 10	2	> 10	> 10	-16	> 10	17	–	–	–	–	–	–	–	–
Cn1c(=O)c2c(nc3n2CCCN3CCc2c[nH]c3ccccc23)n(C)c1=O	0.562	–	–	> 10	-5	> 10	20	–	inactive	inactive	65	Active	Active	inactive	inactive
CCCCC/C=C\C/C=C\C/C=C\C/C=C\CCCC(=O)NCC(=O)O [ARACHIDONOYL GLYCINE]	> 10	–	> 10	–	–	–	–	–	–	–	–	–	–	–	–
